Reference: ChEMBL document CHEMBL4190190, “Furan and Lactam Jadomycin Biosynthetic Congeners Isolated from Streptomyces venezuelae ISP5230 Cultured with Nε-Trifluoroacetyl-l-lysine” (J Nat Prod, 2017)
Values after ≈ are worked out from the molar mass of the structure shown. Active and inactive are the calls of the source. The calls are words filed in the database; no cut-off is given here.

Tests used:
Staphylococcus aureus = assay: Antibacterial activity against methicillin-resistant Staphylococcus aureus ATCC 33591 after 22 hrs by CLSI microbroth assay; type: functional; conditions: ATCC 33591, 22 h
Outline: (§1)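 Run within a six-organism panel: MRSA, Staphylococcus warneri and vancomycin-resistant E. faecium (Gram-positive), Proteus vulgaris and Pseudomonas aeruginosa (Gram-negative), and the yeast Candida albicans. Read-out was the minimum inhibitory concentration, reported in μg mL−1.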

Pseudomonas aeruginosa = assay: Antibacterial activity against Pseudomonas aeruginosa ATCC 14210 after 22 hrs by CLSI microbroth assay; type: functional, organism-based
BJ = assay: Cytotoxicity against human BJ cells after 24 hrs by alamar blue assay; type: cell-based
Vero = assay: Cytotoxicity against African green monkey Vero cells after 24 hrs by alamar blue assay; type: cell-based; conditions: chlorocebus sabaeus
Enterococcus faecium = assay: Antibacterial activity against vancomycin-resistant Enterococcus faecium EF379 after 22 hrs by CLSI microbroth assay; type: functional; conditions: EF379, 22 h; outline: as §1
Proteus vulgaris = assay: Antibacterial activity against Proteus vulgaris ATCC 12454 after 22 hrs by CLSI microbroth assay; type: functional, organism-based
Staphylococcus warneri = assay: Antibacterial activity against Staphylococcus warneri ATCC 17917 after 22 hrs by CLSI microbroth assay; type: functional; conditions: ATCC 17917, 22 h

SMILES	MIC (Staphylococcus aureus) [µg/mL]	Activity (Pseudomonas aeruginosa)	MIC90 (BJ) [µg/mL]	MIC90 (Vero) [µg/mL]	MIC (Enterococcus faecium) [µg/mL]	Activity (Proteus vulgaris)	MIC (Staphylococcus warneri) [µg/mL]
Cc1cc(O)c2c3c(n([C@@H](CCCCNC(=O)C(F)(F)F)C(=O)O)c(=O)c2c1)C(=O)c1c(O[C@H]2C[C@@H](O)[C@@H](O)[C@H](C)O2)cccc1C3=O	≥ 100	inactive	> 128	> 128	≥ 100	inactive	≥ 100
Cc1cc(O)c2c(c1)C1OC(=O)[C@H](CCCCNC(=O)C(F)(F)F)N1C1=C2C(=O)c2cccc(O[C@H]3C[C@@H](O)[C@@H](O)[C@H](C)O3)c2C1=O (some centres undefined)	3 (≈ 4.54 µM)	inactive	> 128	> 128	13 (≈ 19.7 µM)	inactive	3 (≈ 4.54 µM)
